Measurements: ChEMBL document CHEMBL1123266, “Antibacterial activity of phosphono dipeptides related to alafosfalin” (J Med Chem, 1986)
≈ marks a conversion by molar mass, not a printed value.

Columns and labels:
Enterococcus faecalis [1] = experiment: Minimum inhibitory concentration (MIC) to control the growth of Streptococcus faecalis strain PCM 896; type: functional
Method in brief: (§1)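 Doubling dilutions of compound were made in a defined liquid peptide medium free of peptide-mimetic antagonists, final 0.065–512 μg/mL. The inoculum was an overnight 37 °C culture diluted to about 4 × 10^6 cfu/mL, incubated overnight at 37 °C. Non-turbid samples were subcultured (0.1 mL) onto solid peptide-medium agar and incubated overnight at 37 °C to assign MIC.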

Klebsiella aerogenes [2] = experiment: Minimum inhibitory concentration (MIC) to control the growth of Klebsiella aerogenes strain PCM 2063; type: functional; method in brief: as §1
Klebsiella aerogenes [3] = experiment: Concentration (IC50) to inhibit the growth of Klebsiella aerogenes.; type: functional, organism-based
Method in brief: (§2)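 Broth dilution in a defined liquid peptide medium lacking antagonists of small peptide mimetics. Inocula were overnight cultures grown in this medium at 37 °C and diluted to about 4 × 10^6 cfu/mL. Compound was tested as a doubling dilution series, final 0.065–512 μg/mL, incubated overnight at 37 °C. Turbidity was read, and IC50 is the concentration reducing 24-h growth to 50% of control.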

Serratia marcescens [4] = experiment: Compound was evaluated for its minimum inhibitory concentration (MIC) to control the growth of Serratia marcescens strain PCM 549.; type: functional; method in brief: as §1
Escherichia coli [5] = experiment: Concentration (IC50) to inhibit the growth of Escherichia coli.; type: functional, organism-based; method in brief: as §2
Bacillus subtilis [6] = experiment: Minimum inhibitory concentration (MIC) to control the growth of Bacillus subtilis strain PCM 1949.; type: functional; method in brief: as §1
Bacillus subtilis [7] = experiment: Concentration (IC50) to inhibit the growth of Bacillus subtilis; type: functional, organism-based; method in brief: as §2
Escherichia coli [8] = experiment: Minimum inhibitory concentration (MIC) to control the growth of Escherichia coli strain PCM 2057; type: functional; method in brief: as §1
Serratia marcescens [9] = experiment: Concentration (IC50) to inhibit the growth of Serratia marcescens.; type: functional, organism-based; method in brief: as §2
Staphylococcus aureus [10] = experiment: Concentration (IC50) to inhibit the growth of Staphylococcus aureus.; type: functional, organism-based; method in brief: as §2
Enterococcus faecalis [11] = experiment: Concentration (IC50) to inhibit the growth of Streptococcus faecalis.; type: functional, organism-based; method in brief: as §2
Staphylococcus aureus [12] = experiment: Minimum inhibitory concentration (MIC) to control the growth of Staphylococcus aureus strain PCM 2054.; type: functional; method in brief: as §1
Staphylococcus aureus [13] = experiment: Compound was evaluated for its minimum inhibitory concentration (MIC) to control the growth of Staphylococcus aureus strain PCM 2054.; type: functional; method in brief: as §1
Bacillus subtilis [14] = experiment: Compound was evaluated for its minimum inhibitory concentration (MIC) to control the growth of Bacillus subtilis strain PCM 1949.; type: functional; method in brief: as §1
Staphylococcus aureus [15] = experiment: Compound was evaluated for its concentration (IC50) to inhibit the growth of Staphylococcus aureus.; type: functional, organism-based; method in brief: as §2
Serratia marcescens [16] = experiment: Minimum inhibitory concentration (MIC) to control the growth of Serratia marcescens strain PCM 549.; type: functional; method in brief: as §1
Escherichia coli [17] = experiment: Compound was evaluated for its minimum inhibitory concentration (MIC) to control the growth of Escherichia coli strain PCM 2057.; type: functional; method in brief: as §1
Serratia marcescens [18] = experiment: Compound was evaluated for its concentration (IC50) to inhibit the growth of Serratia marcescens.; type: functional, organism-based; method in brief: as §2

Row | Compound | MIC (Enterococcus faecalis [1]) [µg/mL] | MIC (Klebsiella aerogenes [2]) [µg/mL] | IC50 (Klebsiella aerogenes [3]) [µg/mL] | MIC (Serratia marcescens [4]) [µg/mL] | IC50 (Escherichia coli [5]) [µg/mL] | MIC (Bacillus subtilis [6]) [µg/mL] | IC50 (Bacillus subtilis [7]) [µg/mL] | MIC (Escherichia coli [8]) [µg/mL] | IC50 (Serratia marcescens [9]) [µg/mL] | IC50 (Staphylococcus aureus [10]) [µg/mL] | IC50 (Enterococcus faecalis [11]) [µg/mL] | MIC (Staphylococcus aureus [12]) [µg/mL] | MIC (Staphylococcus aureus [13]) [µg/mL] | MIC (Bacillus subtilis [14]) [µg/mL] | IC50 (Staphylococcus aureus [15]) [µg/mL] | MIC (Serratia marcescens [16]) [µg/mL] | MIC (Escherichia coli [17]) [µg/mL] | IC50 (Serratia marcescens [18]) [µg/mL]
1 | CC(C)CC(N)C(=O)NC(C1CC1)P(=O)(O)O (configuration not stated) | > 512 | > 512 | > 512 | > 512 | > 512 | > 512 | > 512 | > 512 | > 512 | 83 (≈ 314 µM) | > 512 | 128 (≈ 484 µM) | – | – | – | – | – | –
2 | CC(N)C(=O)NC(Cc1ccccc1)P(=O)(O)O (configuration not stated) | > 512 | > 512 | > 512 | > 512 | > 512 | – | 6.8 (≈ 25 µM) | > 512 | 14 (≈ 51.4 µM) | – | > 512 | – | > 512 | > 512 | 333 (≈ 1220 µM) | – | – | –
3 | CC(N)C(=O)NC(C1CCC1)P(=O)(O)O (configuration not stated) | > 512 | > 512 | > 512 | – | > 512 | > 512 | > 512 | > 512 | > 512 | > 512 | > 512 | > 512 | – | – | – | > 512 | – | –
4 | CC(C)CC(N)C(=O)NC(C(C)C)P(=O)(O)O (configuration not stated) | > 512 | > 512 | 0.065 (≈ 0.244 µM) | – | 282 (≈ 1060 µM) | 512 (≈ 1920 µM) | 179 (≈ 672 µM) | > 512 | > 512 | 32 (≈ 120 µM) | 410 (≈ 1540 µM) | > 512 | – | – | – | > 512 | – | –
5 | CC(N)C(=O)NC(C)P(=O)(O)O (configuration not stated) | > 512 | > 512 | 64 (≈ 326 µM) | – | 0.22 (≈ 1.12 µM) | > 512 | 512 (≈ 2610 µM) | – | 0.6 (≈ 3.06 µM) | 58 (≈ 296 µM) | 30 (≈ 153 µM) | > 512 | – | – | – | 64 (≈ 326 µM) | 8 (≈ 40.8 µM) | –
6 | CC(C)CC(N)C(=O)NC(C1CCC1)P(=O)(O)O (configuration not stated) | > 512 | > 512 | > 512 | – | > 512 | > 512 | > 512 | > 512 | – | > 512 | 230 (≈ 826 µM) | > 512 | – | – | – | > 512 | – | > 512
